This note sets out measurements from the RNAGym collection of RNA variant scans (doi:10.1101/gad.245936.114).

The labels stand for the following.
B1: tRNA (parent)
chain: CUCUCGGUAGCCAAGUUGGUUUAAGGCGCAAGACUUUAAUUUAUCACUACGAAAUCUUGAGAUCGGGCGUUCGACUCGCCCCCGGGAGAUUUUUUCCUCGAGCAA

Fewer inactive variants are shown than the library holds.

The data set covers variants of B1. Kind of data set: nonsense suppression (GFP-seq) (ratio to wild type); higher = more function; SUP4oc tRNA, yeast GFP reporter sort-seq. In outline: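 Sorted GFP/RFP bins of yeast were each Illumina-sequenced with a phred ≥30 cutoff; the cells held a genome-integrated ochre-suppressor tRNA variant from a library with ~3% random mutations, a galactose-driven GFP ochre reporter, and RFP. Culture was in raffinose/galactose medium containing 80 mg/L adenine. Nonsense suppression, termed GFPSEQ, is the median GFP/RFP of the bins weighted by each variant's estimated cell share per bin, relative to the unmutated parent tRNA, for variants reaching ≥100 reads and ≥30 cells.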
As for CUCUCGGUAGCCAAGUUGGUUUAAGGCGCAAGACUUUAAUUUAUCACUACGAAAUCUUGAGAUCGGGCGUUCGACACGCCCCCGGGAGAUUUUUUCCUCGAGCAA [U76A], the nonsense suppression is at most 0.026.
To CUCUCGGUAGCCAAGUUGGUUUAAGGCGCAAGACUUUAAUUUAUCACUACGAAAUCUUGAGAUCGGGCGUUCGACCCGCCCCCGGGAGAUUUUUUCCUCGAGCAA [U76C] belongs 1; to CUCUCGGUAGCCAAGUUGGUUUAAGGCGCAAGACUUUAAUUUAUCACUACGAAAUCUUGAGAUCGGGCGUUCGACUCACCCCAGGGAGAUUUUUUCCUCGAGCAA [G78A C83A], at most 0.026.
To CUCUCGGUAGCCAAGUUGGUUUAAGGCGCAAGACUUUAAUUUAUCACUACGAAAUCUUGAGAUCGGGCGUUCGAUUCGCCCCCGUGAGAUUUUUUCCUCGAGCAA [C75U G85U] belongs 1.12; to CUCUCGGUAGCCAAGUUGGUUUAAGGCGCAAGACUUUAAUUUAUCACUACGAAAUCUUGAGAUCGGGCGUUCGAUUCGCCCCCGAGAGAUUUUUUCCUCGAGCAA [C75U G85A], 1.06; to CUCUCGGUAGCCAAGUUGGUUUAAGGCGCAAGACUUUAAUUUAUCACUACGAAAUCUUGAGAUCGGGCGUUCGACACGCCCCCGGGGGAUUUUUUCCUCGAGCAA [U76A A87G], 0.0534.
On to CUCUCGGUAGCCAAGUUGGUUUAAGGCGCAAGACUUUAAUUUAUCACUACGAAAUCUUGAGAUCGGGCGUUCGAAUCCCCCCCGGGAGAUUUUUUCCUCGAGCAA [C75A G78C], for which the nonsense suppression was determined as 1.
To CUCUCGGUAGCCAAGUUGGUUUAAGGCGCAAGACUUUAAUUUAUCACUACGAAAUCUUGAGAUCGGGCGUUCGAAUCACCCCCGGGAGAUUUUUUCCUCGAGCAA [C75A G78A] belongs 0.698; to CUCUCGGUAGCCAAGUUGGUUUAAGGCGCAAGACUUUAAUUUAUCACUACGAAAUCUUGAGAUCGGGCGUUCGAAUCGCCCCCGAGAGAUUUUUUCCUCGAGCAA [C75A G85A], 1.05.
To CUCUCGGUAGCCAAGUUGGUUUAAGGCGCAAGACUUUAAUUUAUCACUACGAAAUCUUGAGAUCGGGCGUUCGAAUCGCCCACGGGAGAUUUUUUCCUCGAGCAA [C75A C82A] belongs 0.217; to CUCUCGGUAGCCAAGUUGGUUUAAGGCGCAAGACUUUAAUUUAUCACUACGAAAUCUUGAGAUCGGGCGUUCGAGUCGCCCCCGUGAGAUUUUUUCCUCGAGCAA [C75G G85U], 1.12; to CUCUCGGUAGCCAAGUUGGUUUAAGGCGCAAGACUUUAAUUUAUCACUACGAAAUCUUGAGAUCGGGCGUUCGAGUCGCCCCCGCGAGAUUUUUUCCUCGAGCAA [C75G G85C], 0.191.
On to CUCUCGGUAGCCAAGUUGGUUUAAGGCGCAAGACUUUAAUUUAUCACUACGAAAUCUUGAGAUCGGGCGUUCGUCUCGUCCCCGGGAGAUUUUUUCCUCGAGCAA [A74U C79U], for which the nonsense suppression stood at 0.0357.
To CUCUCGGUAGCCAAGUUGGUUUAAGGCGCAAGACUUUAAUUUAUCACUACGAAAUCUUGAGAUCGGGCGUUCGGCUCCCCCCCGGCAGAUUUUUUCCUCGAGCAA [A74G G78C G86C] belongs at most 0.026; to CUCUCGGUAGCCAAGUUGGUUUAAGGCGCAAGACUUUAAUUUAUCACUACGAAAUCUUGAGAUCGGGCGUUCGACCCGCCCCCGGGGGAUUUUUUCCUCGAGCAA [U76C A87G], 0.932; to CUCUCGGUAGCCAAGUUGGUUUAAGGCGCAAGACUUUAAUUUAUCACUACGAAAUCUUGAGAUCGGGCGUUCGACUCAGCCCCGGGAGAUUUUUUCCUCGAGCAA [G78A C79G], 0.0629.
Regarding CUCUCGGUAGCCAAGUUGGUUUAAGGCGCAAGACUUUAAUUUAUCACUACGAAAUCUUGAGAUCGGGCGUUCGAAUCGCCCCCGGGGGAUUUUUUCCUCGAGCAA [C75A A87G], the nonsense suppression is 0.839.
To CUCUCGGUAGCCAAGUUGGUUUAAGGCGCAAGACUUUAAUUUAUCACUACGAAAUCUUGAGAUCGGGCGUUCGACCCCCCCCCGGGAGAUUUUUUCCUCGAGCAA [U76C G78C] belongs 0.118; to CUCUCGGUAGCCAAGUUGGUUUAAGGCGCAAGACUUUAAUUUAUCACUACGAAAUCUUGAGAUCGGGCGUUCGACCCUCCCCCGGGAGAUUUUUUCCUCGAGCAA [U76C G78U], 0.0507; to CUCUCGGUAGCCAAGUUGGUUUAAGGCGCAAGACUUUAAUUUAUCACUACGAAAUCUUGAGAUCGGGCGUUCGACCCACCCCCGGGAGAUUUUUUCCUCGAGCAA [U76C G78A], 0.0382.
Consider CUCUCGGUAGCCAAGUUGGUUUAAGGCGCAAGACUUUAAUUUAUCACUACGAAAUCUUGAGAUCGGGCGUUCGACGCGGCCCCGGGAAAUUUUUUCCUCGAGCAA [U76G C79G G88A], for which the nonsense suppression is at most 0.026.
To CUCUCGGUAGCCAAGUUGGUUUAAGGCGCAAGACUUUAAUUUAUCACUACGAAAUCUUGAGAUCGGGCGUUCGACUCACCCGCGGGAGAUUUUUUCCUCGAGCAA [G78A C82G] belongs 0.0423; to CUCUCGGUAGCCAAGUUGGUUUAAGGCGCAAGACUUUAAUUUAUCACUACGAAAUCUUGAGAUCGGGCGUUCGACUCACCCACGGGAGAUUUUUUCCUCGAGCAA [G78A C82A], 0.0338; to CUCUCGGUAGCCAAGUUGGUUUAAGGCGCAAGACUUUAAUUUAUCACUACGAAAUCUUGAGAUCGGGCGUUCGAUGCGCCCCCGGGAGAUUUUUUCCUCGAGCAA [C75U U76G], 0.172.
For the variant CUCUCGGUAGCCAAGUUGGUUUAAGGCGCAAGACUUUAAUUUAUCACUACGAAAUCUUGAGAUCGGGCGUUCGAAUCGCUCCCGGGAGAUUUUUUCCUCGAGCAA [C75A C80U], the nonsense suppression is 1.01.
To CUCUCGGUAGCCAAGUUGGUUUAAGGCGCAAGACUUUAAUUUAUCACUACGAAAUCUUGAGAUCGGGCGUUCGAAUCGCGCCCGGGAGAUUUUUUCCUCGAGCAA [C75A C80G] belongs at most 0.026; to CUCUCGGUAGCCAAGUUGGUUUAAGGCGCAAGACUUUAAUUUAUCACUACGAAAUCUUGAGAUCGGGCGUUCGACUAGCCUCCGGGAGAUUUUUUCCUCGAGCAA [C77A C81U], at most 0.026.
